# Measured values taken from ChEMBL document CHEMBL1137540, “Synthesis and in vitro evaluation of leishmanicidal and trypanocidal activities of N-quinolin-8-yl-arylsulfonamides” (Bioorg Med Chem, 2007).
# Legend:
# Trypanosoma cruzi [1] = assay: Reduction of Trypanosoma cruzi Y amastigotes infection in Vero cells at 25 uM after 48 hrs; assay type: functional; set-up: scale not given: the % may be the effect or the level left
# Method in brief: (§1)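 Vero cells on glass slides in DMEM with 5% FBS at 37 °C, 5% CO2 were infected with culture-derived trypomastigotes at 1:10 cell:parasite for 6 h. Non-adherent parasites were washed off, and cells were treated for 48 h. Slides were methanol-fixed and Giemsa-stained, and 500 random cells were examined at 1000× for infection rate. Values are the mean of two experiments.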
# [2] = Cytotoxicity against Vero cells by MTT assay; assay type: cell-based; details: African green monkey
# Method in brief: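 Vero cells were exposed to compounds for 72 h at 37 °C, then incubated with MTT for 4 h. Formazan was dissolved in DMSO and read at 540 nm. CC50 was derived by linear regression, with ANOVA and Dunnett's test.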
# Trypanosoma cruzi [3] = assay: Antiprotozoal activity against Trypanosoma cruzi Y in vero cells; assay type: functional, organism-based
# Leishmania amazonensis [4] = assay: Antiprotozoal activity against Leishmania amazonensis 575 in vero cells; assay type: functional, organism-based; details: promastigotes, in the assay text read “promastigotes” for “in vero cells”
# Method in brief: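 Axenic growth assay: L. amazonensis 575 promastigotes were grown in Schneider's medium with 5% heat-inactivated FBS, and T. cruzi Y epimastigotes in LIT medium with 10% FBS. Parasites at 1 × 10^6 cells/ml were exposed to 0.2–100 µM for 72 h at 28 °C. Survivors were counted in a Neubauer chamber. Three experiments were run in triplicate, and IC50 was derived by linear regression.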
# Leishmania chagasi = assay: Antiprotozoal activity against Leishmania chagasi PP75 in vero cells; assay type: functional, organism-based
# Leishmania amazonensis [5] = assay: Reduction of Leishmania amazonensis 575 amastigotes infection in mouse peritoneal macrophage at 10 uM after 48 hrs; assay type: functional; set-up: scale not given: the % may be the effect or the level left
# Method in brief: (§2)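 Peritoneal macrophages from female albino Swiss mice were grown on glass slides in DMEM with 20% heat-inactivated FBS at 37 °C, 5% CO2. Cells were infected with L. amazonensis promastigotes at 1:10 cell:parasite for 4 h, then treated for 48 h. Slides were methanol-fixed and Giemsa-stained, and 500 random cells were scored for infection rate. Values are the mean of two experiments.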
# Leishmania amazonensis [6] = assay: Reduction of Leishmania amazonensis 575 infection in mouse peritoneal macrophage at 1 uM after 48 hrs; assay type: functional; set-up: scale not given: the % may be the effect or the level left; method in brief: as §2
# Leishmania amazonensis [7] = assay: Reduction of Leishmania amazonensis 575 infection in mouse peritoneal macrophage at 5 uM after 48 hrs; assay type: functional; set-up: scale not given: the % may be the effect or the level left; method in brief: as §2
# Leishmania amazonensis [8] = assay: Reduction of Leishmania amazonensis 575 infection in mouse peritoneal macrophage at 25 uM after 48 hrs; assay type: functional; set-up: scale not given: the % may be the effect or the level left; method in brief: as §2
# Trypanosoma cruzi [9] = assay: Reduction of Trypanosoma cruzi Y amastigotes infection in Vero cells at 1 uM after 48 hrs; assay type: functional; set-up: scale not given: the % may be the effect or the level left; method in brief: as §1
# Trypanosoma cruzi [10] = assay: Reduction of Trypanosoma cruzi Y amastigotes infection in Vero cells at 5 uM after 48 hrs; assay type: functional; set-up: scale not given: the % may be the effect or the level left; method in brief: as §1
Compound,IC50 (Trypanosoma cruzi [3]) [µM],IC50 (Leishmania amazonensis [4]) [µM],IC50 (Leishmania chagasi) [µM],Activity (Trypanosoma cruzi [1]) [%],CC50 [2] [µM],Activity (Leishmania amazonensis [5]) [%],Activity (Leishmania amazonensis [6]) [%],Activity (Leishmania amazonensis [7]) [%],Activity (Leishmania amazonensis [8]),Activity (Trypanosoma cruzi [9]) [%],Activity (Trypanosoma cruzi [10]) [%]
C[C@@H]1[C@H](O)[C@@H](C)/C=C/C=C/C=C/C=C/C=C/C=C/C=C/[C@H](O[C@@H]2O[C@H](C)[C@@H](O)[C@H](N)[C@@H]2O)C[C@@H]2O[C@](O)(C[C@@H](O)C[C@@H](O)[C@H](O)CC[C@@H](O)C[C@@H](O)CC(=O)O[C@H]1C)C[C@H](O)[C@H]2C(=O)O [AMPHOTERICIN B],–,0.31,0.25,–,98.4,97,–,–,–,–,–
O=S(=O)(Nc1cccc2cccnc12)c1cc(Br)c(Br)s1,> 100,2.85,0.53,–,68.7,–,–,–,–,–,–
CCCc1ccc(S(=O)(=O)Nc2cccc3cccnc23)cc1,> 100,14.5,14,–,64.4,–,18.7,52.2,63.7%,–,–
CCCc1ccc(S(=O)(=O)Nc2c(Br)cc(Br)c3cccnc23)cc1,> 100,> 100,> 100,–,–,–,–,–,–,–,–
O=[N+]([O-])c1ccc(S(=O)(=O)Nc2cccc3cccnc23)cc1,> 100,> 100,> 100,–,–,–,–,–,–,–,–
CN(C)c1cccc2c(S(=O)(=O)Nc3cccc4cccnc34)cccc12,> 100,7.18,3.53,–,84.2,–,25.7,48.2,Toxic,–,–
CC(C)c1cc(C(C)C)c(S(=O)(=O)Nc2cccc3cccnc23)c(C(C)C)c1,> 100,> 100,> 100,–,–,–,–,–,–,–,–
O=S(=O)(Nc1cccc2cccnc12)c1ccc(-c2ccccc2)cc1,> 100,6.27,2.18,–,245,–,60,72.3,82.1%,–,–

# Now from value to compound, other results behind:
IC50 (Trypanosoma cruzi [3]) [µM],IC50 (Leishmania amazonensis [4]) [µM],IC50 (Leishmania chagasi) [µM],Compound,Activity (Trypanosoma cruzi [1]) [%],CC50 [2] [µM],Activity (Leishmania amazonensis [5]) [%],Activity (Leishmania amazonensis [6]) [%],Activity (Leishmania amazonensis [7]) [%],Activity (Leishmania amazonensis [8]),Activity (Trypanosoma cruzi [9]) [%],Activity (Trypanosoma cruzi [10]) [%]
14.6,–,–,O=C(Cn1ccnc1[N+](=O)[O-])NCc1ccccc1 [BENZNIDAZOLE],92,> 1000,–,–,–,–,–,–
> 100,4.94,2.99,O=S(=O)(Nc1cccc2cccnc12)c1ccc(Br)cc1,–,88.7,–,–,–,–,–,–
> 100,> 100,> 100,O=S(=O)(Nc1cccc2cccnc12)c1ccc(F)cc1,–,–,–,–,–,–,–,–
> 100,> 100,> 100,CCCc1ccc(S(=O)(=O)Nc2cc(OC)cc3ccc(C)nc23)cc1,–,–,–,–,–,–,–,–
> 100,2.12,0.45,O=S(=O)(Nc1cccc2cccnc12)c1cc(F)cc(F)c1,–,66.3,–,–,–,–,–,–
31.8,2.25,0.56,O=S(=O)(Nc1cccc2cccnc12)c1cnc(Cl)c(Br)c1,96.4,67.4,–,52,67.1,84.8%,78.6,85.2
